In the library only some 2.9% were active in any assay of this set; here they are far more common.
PfM18AAP inh – blocks P. falciparum M18 aspartyl aminopeptidase; recombinant PfM18AAP, H-Glu-NHMec fluorogenic cleavage; inhibition, % at 7.35 µM; AID 1822; 290,000 tested, 1.2% active;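 active means inhibition above the campaign mean inhibition over all tested compounds plus 3 SD, cut at about 28% in these data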
Apaf-1 inh – blocks human Apaf-1 apoptosome activity. O14727. reconstituted apoptosome caspase-3 activity, DEVD-Rh110 fluorescence. 330,000 tested, 0.71% active. AID 489030. inhibition, % at 20 µM; active means inhibition of at least 40% at 20 µM
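Assay system – apoptosome proteins · Medium – Hepes buffer, pH 7.5 · Also added – cytochrome c with DEVD-Rh110 · Timing – 30 min compound preincubation, 50 min activation, room temperature · Detection – Rh110 fluorescence, excitation 480 nm, emission 540 nm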
UBC13 polyUb – inhibitors of human UBC13 polyubiquitin chain formation; AID 485273; inhibition, % at 20 µM; 330,000 tested, 0.47% active; TR-FRET; P61088; in the data active means inhibition above about 45%, passing the limit was not always enough
Target sequence (P61088 whole entry, looked up): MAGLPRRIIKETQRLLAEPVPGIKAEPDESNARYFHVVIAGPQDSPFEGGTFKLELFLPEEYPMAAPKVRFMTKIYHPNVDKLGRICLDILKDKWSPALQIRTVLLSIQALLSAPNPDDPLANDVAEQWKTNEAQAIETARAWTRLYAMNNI
EBNA-1 inhibitor – blocks EBNA-1 binding to DNA; EBNA-1 DNA binding, fluorescence polarization; inhibition, % at 14.8 µM; 300,000 tested, 0.34% active; in the data active means inhibition above about 28%
ZTA counter – blocks Epstein-Barr virus ZTA, an EBNA-1 counter-screen | P03206 | ZTA-DNA binding, fluorescence polarization | inhibition, % at 11 µM | 320,000 tested, 0.15% active; in the data active means inhibition above about 33%
Target sequence (P03206 whole entry, looked up): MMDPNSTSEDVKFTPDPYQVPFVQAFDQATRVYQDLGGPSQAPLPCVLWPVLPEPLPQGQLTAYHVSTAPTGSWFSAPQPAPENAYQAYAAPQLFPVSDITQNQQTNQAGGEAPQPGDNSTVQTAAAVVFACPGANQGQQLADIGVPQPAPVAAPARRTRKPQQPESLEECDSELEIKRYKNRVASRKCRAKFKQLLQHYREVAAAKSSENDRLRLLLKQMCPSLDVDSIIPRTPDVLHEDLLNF
PfGluPho inh – PfG6PD (Plasmodium falciparum) enzyme inhibition | 350,000 tested, 0.78% active | AID 504690 | PfGluPho enzyme, NADPH resazurin-diaphorase fluorescence | inhibition, % at 20 µM;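 active means inhibition reaching at least a set limit at 20 µM in the primary screen, cut at about 59% in these data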
PfG6PD confirm – confirmation of Plasmodium falciparum G6PD inhibitors | AID 504753 | recombinant PfGluPho, NADPH-diaphorase-resazurin fluorescence | shares compounds with PfGluPho inh | 2,400 tested, 34% active | inhibition, % at 20 µM;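 active means inhibition of at least 50% at 20 µM in any single replicate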
Diaphorase 10uM – counter-screen for P. falciparum G6PD inhibitors: diaphorase inhibitors, oxidizers. shares compounds with PfGluPho inh. diaphorase-coupled resazurin reduction, fluorescence, NADPH 10 uM. inhibition, % at 20 µM. 820 tested, 39% active;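 active means average inhibition reaching 50% or more with the compound at 20 µM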;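 further: resorufin red fluorescence formed as diaphorase reduces resazurin using NADPH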
Diaph ctr 30uM – diaphorase inhibition or oxidation at 30 uM NADPH | shares compounds with PfGluPho inh | Diaphorase/resazurin coupled assay, resorufin fluorescence | inhibition, % at 20 µM | 820 tested, 29% active;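 active means inhibition averaging 50% or more, tested at 20 µM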
A number is an active result; – = inactive; ? = inconclusive; · = no result given.

SMILES	PfM18AAP inh	Apaf-1 inh	UBC13 polyUb	EBNA-1 inhibitor	ZTA counter	PfGluPho inh	PfG6PD confirm	others
COc1ccccc1N1CCN(/N=C/c2cc(OC)c(O)c(OC)c2)CC1	–	–	–	–	–	75.8	–
COc1ccc(-c2c3c([nH]c(=S)c2C#N)CCC3)cc1	–	·	·	·	·	64	–
O=C(O)c1ccccc1C(=O)c1ccc2c(c1)N(Cc1cccc(F)c1)C(=O)CO2	–	–	–	–	–	92.6	57.6	Diaphorase 10uM=57.5;Diaph ctr 30uM=52.1
CC(C)CCC(CC(C)O)C(=O)NNC(=S)Nc1ccccc1 (stereo unspecified)	–	–	–	–	–	–	·
Cc1onc(-c2ccccc2)c1C(=O)N/N=C/c1cn(C)c2ccccc12	–	–	–	–	–	90	71	Diaphorase 10uM=68;Diaph ctr 30uM=58
Cc1cc(C(=O)OCC(=O)N2CC(C)OC(C)C2)c(C)n1-c1ccccc1 (stereo unspecified)	·	–	–	·	–	–	·
O=C1C(Nc2ccc(O)cc2)=C/C(=N/S(=O)(=O)c2cccs2)c2ccccc21	–	·	·	·	·	114.3	60.2	Diaphorase 10uM=66.9;Diaph ctr 30uM=64.9
COc1ccc(C)cc1NC(=O)CN1CCN(S(=O)(=O)c2ccc(Cl)cc2)CC1	–	–	–	–	–	–	·
C=CCc1cccc(/C=N/NC(=O)c2ccccc2OC)c1O	30.5	–	–	–	–	78.9	–
O=C(CN1C(=O)S/C(=C\c2ccc(-c3cc(C(=O)O)ccc3Cl)o2)C1=O)Nc1ccc2c(c1)OCO2	–	–	–	·	·	·	·
CC(C)Cn1c(=S)[nH]c2cc(C(=O)O)ccc2c1=O	–	–	–	–	–	–	·
CC1(OC(=O)CCc2ccccc2)C(=O)C=C2C=C(c3ccc(C#N)cc3)N(c3ccccc3)C=C2C1=O (stereo unspecified)	·	–	–	–	–	71.5	–
COc1ccc(Nc2nc(C)c(-c3ccccc3)s2)cc1	–	·	·	–	–	75.7	–
N#Cc1c(C(F)(F)F)cc(-c2ccco2)nc1SCc1ccccn1	–	–	–	–	–	–	·
O=C(O)CSc1nnc(NC(=O)c2ccc3c(c2)OCO3)s1	–	–	–	–	–	–	·
Cc1ccc(SC2=C(N(C)C)C(=O)c3ccccc3C2=O)cc1	·	·	·	·	·	65	–
COc1ccc(NC(=O)c2cc3ccccc3cc2O)cc1	–	–	–	–	–	70	–
Cc1ccc2c(c1)nnn2C1CCN(S(=O)(=O)c2ccc(C(=O)N(C)C)cc2)CC1	–	–	–	–	–	–	·
CN(C(=O)c1ccccc1OCc1ccc(F)cc1)c1c(N)n(Cc2ccccc2)c(=O)[nH]c1=O	·	–	–	·	·	–	·
CC1=CC(=Nc2c(C)n(C)n(-c3ccccc3)c2=O)C=C(C)C1=O	–	–	–	–	–	72	57	Diaphorase 10uM=64;Diaph ctr 30uM=69
CCC(=O)Nc1ccc(NC(=S)NC(=O)c2cc3ccccc3o2)cc1	–	–	–	–	–	–	·
Cc1cccc(N2CCN(S(=O)(=O)c3ccc4c(c3)CCCN4C(=O)C3CCC3)CC2)c1C	–	–	–	–	–	–	·
C[C@@H]1CCCCO[C@H](CN(C)C(=O)Nc2cccc3ccccc23)[C@@H](C)CN([C@H](C)CO)C(=O)c2cc(N(C)C)ccc2O1	·	·	·	·	·	63	–
COC(=O)Sc1nc(N2CCOCC2)c2c(c1C#N)CC(C)(C)OC2	–	–	?	–	–	–	–
CCN(CC)c1nc(N)nc(NS(=O)(=O)c2ccc(Cl)cc2)n1	–	–	–	–	–	66.6	57.1	Diaphorase 10uM=54.5;Diaph ctr 30uM=–
SMILES	PfM18AAP inh	Apaf-1 inh	UBC13 polyUb	EBNA-1 inhibitor	ZTA counter	PfGluPho inh	PfG6PD confirm	others
Cc1c(Cl)ccc2c(C(N)=O)cc(-c3ccccn3)nc12	–	–	–	–	–	–	·
COc1ccccc1/C=N/NC(=O)c1c(-c2ccccc2)noc1C	–	–	–	–	–	87	66	Diaphorase 10uM=84;Diaph ctr 30uM=64
CCCCNC(=O)C(=O)N/N=C/c1cccc(Br)c1	–	–	–	–	–	–	·
CC(=O)Nc1cc(C(C)(C)C)c(O)c(C(C)(C)C)c1	30.6	–	–	–	–	81.2	–
COc1cc([N+](=O)[O-])c2ncsc2c1	–	–	–	–	–	–	·
Cc1ccc(/C=C/C(=O)NCc2cccs2)c(C)c1	–	–	–	–	–	88	–
O=C1C=CC(=O)N1CCNc1ncc(C(F)(F)F)cc1Cl	–	–	–	·	·	79	66	Diaphorase 10uM=–;Diaph ctr 30uM=–
Cc1ccc2occ(/C=N/NC(=O)c3ccc(O)cc3)c(=O)c2c1	–	–	–	·	·	–	·
COc1ccc(N(CCC#N)S(=O)(=O)c2cccc3nsnc23)cc1	–	–	–	–	–	–	·
Nc1nonc1-n1nnc(C(=O)N/N=C/c2ccccc2Cl)c1CN1CCOCC1	–	–	–	–	–	–	·
Cc1onc(-c2ccccc2)c1C(=O)N/N=C/c1cccs1	–	–	–	–	–	62	–
CCCC(=O)NC1=C(Cl)C(=O)c2ccccc2C1=O	·	·	·	·	·	127.8	116.2	Diaphorase 10uM=98.6;Diaph ctr 30uM=97.2
Cc1ccc(S(=O)(=O)Nc2ccccc2N2CCCCC2)cc1	·	–	–	·	·	95	–
O=C(CC(=O)Nc1cccc(Cl)c1)N/N=C\c1ccccc1	–	–	–	–	–	84.2	–
COC(=O)/C=C1\SC(=Nc2ccccc2)NC1=O	–	–	–	–	–	–	·
CN1c2ccccc2N(C)C1(C)c1ccccc1	–	·	·	–	–	64	–
COc1ccccc1CNC(=O)COc1ccc(S(=O)(=O)N2CCCC2)cc1	–	–	–	–	–	–	·
Cc1onc(-c2ccccc2)c1C(=O)N/N=C/c1ccccc1OC(C)C	–	–	–	–	–	117	85	Diaphorase 10uM=76;Diaph ctr 30uM=50
C/C(=N\Nc1nc(N)cc(Cl)n1)c1cccc(N)c1	–	–	–	–	–	–	·
CC1CCCC(NC(=O)C2CCN(S(=O)(=O)N3CCCCC3)CC2)C1C (stereo unspecified)	–	–	–	–	–	–	·
Cc1ccc(NC(=O)NC(=O)CN2CCN(c3ccc(O)cc3)CC2)c(C)c1	30	–	–	–	–	72	–
O=[N+]([O-])c1ccccc1S(=O)(=O)N1CCN(C2CCN(Cc3ccccc3)CC2)CC1	–	–	–	–	–	–	·
Cn1c(=O)c2c([nH]c(=S)n2Cc2ccc(Cl)cc2)n(C)c1=O	30	–	?	–	–	62	–
COc1ccc(S(=O)(=O)N(CC(C)C)C2CCS(=O)(=O)C2)cc1OC (stereo unspecified)	·	–	–	–	–	–	·
Cc1cc(-n2c(C)cc(C(=O)COc3ccc(F)c(F)c3)c2C)no1	·	–	–	·	–	61	–
COc1ccccc1CNC(=O)CCC(=O)N1CC(C)Sc2ccccc21 (stereo unspecified)	–	–	–	–	–	–	·
O=C(CN1CCN(c2ccc(O)cc2)CC1)Nc1ccc(S(=O)(=O)N2CCCC2)cc1	·	–	–	·	·	60	–
